T cruzi growth-1 = T. cruzi intracellular proliferation inhibitors, primary screen, cell-based, beta-gal Tulahuen parasites, NIH3T3 host, luminescence; T. cruzi beta-gal in NIH3T3, GalScreen luminescence, 90 h; inhibition, % at 8.34 µM; actives 5.9% (n = 77,000); AID 624255, 2012;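 active = mean inhibition above about 93%, with at least 55% of replicates each passing it, limit read from the data, passing the limit was not always enough; inconclusive = only one of those two conditions holds; inactive = neither condition holds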
KDM4C inh = inhibitors of GASC-1 (KDM4C) histone demethylase, primary screen, biochemical, single concentration HTS | GST-KDM4C 2-372, H3K9me3 peptide, LANCE TR-FRET | inhibition, % at 12.5 µM | actives 0.15% (n = 96,000) | AID 720574, 2013;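 active = mean replicate inhibition above about 25%, with at least 55% of replicates also reaching it, limit read from the data, passing the limit was not always enough; inconclusive = only one of those two conditions met; inactive = neither condition met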
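Test system: N-terminal GST-fused human GASC-1 (KDM4C) fragment, residues 2-372; quantity: GASC-1 enzyme at 10 nM final in reaction; dosing: single dose; schedule: 30 min demethylation and 1 h detection at room temperature; signal: LANCE TR-FRET, excitation 340 nm, emissions 618 and 671 nm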
IDH1 mut inh = inhibitors of IDH1 R132H reductase, primary screen, biochemical, plate reader, single point; Isocitrate dehydrogenase [NADP] cytoplasmic (Homo sapiens), O75874; diaphorase/resazurin fluorescence, 60 min; inhibition, % at 10 µM; actives 0.18% (n = 70,000); AID 624101, 2012; in the data active = inhibition above about 34%; inconclusive = no clear call, values can overlap the other calls; inactive = below about 11%
Target sequence (O75874 whole entry R132H): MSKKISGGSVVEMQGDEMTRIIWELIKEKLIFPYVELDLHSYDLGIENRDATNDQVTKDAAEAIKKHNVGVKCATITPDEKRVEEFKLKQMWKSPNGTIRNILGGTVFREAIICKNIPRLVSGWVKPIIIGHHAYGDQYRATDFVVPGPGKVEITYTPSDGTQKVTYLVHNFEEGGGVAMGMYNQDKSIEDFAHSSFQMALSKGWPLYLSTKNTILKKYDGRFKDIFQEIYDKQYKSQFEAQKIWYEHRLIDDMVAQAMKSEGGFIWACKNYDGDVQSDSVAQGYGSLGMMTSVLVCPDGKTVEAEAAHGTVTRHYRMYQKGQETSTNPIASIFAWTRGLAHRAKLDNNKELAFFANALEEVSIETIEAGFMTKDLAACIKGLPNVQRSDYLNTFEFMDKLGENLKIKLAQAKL
T cruzi growth-2 = T. cruzi intracellular proliferation inhibitors, confirmation, cell-based, NIH3T3 host, beta-gal parasite, luminescence, cherry-pick; shares compounds with T cruzi growth-1; T. cruzi beta-gal in NIH3T3, GalScreen luminescence, 90 h; inhibition, % at 8.35 µM; actives 72% (n = 5,600); AID 651739, 2012;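 active = mean replicate inhibition above about 95% and at least 55% of replicates individually reaching it, limit read from the data; inconclusive = only one of the two criteria is met; inactive = neither criterion is met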
T cruzi growth-3 = inhibitors of intracellular T. cruzi replication, confirmation, NIH3T3 host cells, beta-gal parasites, cherry-pick, set 2; actives 21% (n = 5,600); T. cruzi beta-gal in NIH3T3, GalScreen luminescence, 90 h; AID 651740, 2012; inhibition, % at 2.09 µM; shares compounds with T cruzi growth-1;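 active = mean inhibition above about 95%, with at least 55% of replicates also reaching it, limit read from the data; inconclusive = meets just one of the two conditions; inactive = meets neither condition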
3T3 cytotox = cytotoxicity in mouse NIH/3T3 fibroblasts, confirmation, cytotoxicity control for T. cruzi proliferation inhibitor project, cell-based, cherry-pick, single point | shares compounds with T cruzi growth-1 | NIH/3T3 viability, CellTiter-Glo ATP luminescence, 90 h | cytotoxicity (signal decrease), % at 8.35 µM | actives 14% (n = 5,600) | AID 651742, 2012;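 active = mean signal decrease across replicates above about 35% based on untreated-well scatter, with enough replicates individually passing, limit read from the data; inconclusive = no rule stated though some were filed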
3T3 cytotox 2 = NIH/3T3 fibroblast cytotoxicity, confirmation, cytotoxicity control, cell-based, cherry-pick, single point, set 2; actives 56% (n = 5,600); AID 651744, 2012; NIH/3T3 viability, CellTiter-Glo ATP luminescence, 90 h; shares compounds with T cruzi growth-1; inhibition, % at 24.9 µM;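 active = mean loss of cell viability signal at or above a set limit, and enough replicates individually reaching it; inconclusive = meets only the mean limit or only the replicate share; inactive = meets neither condition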
Each line names hits and unclear results; the compound was inactive in the other large screens (follow-up assays come after a bar, where shown). Many of the other results were omitted from the sample, so hits are more common in it than they were.

Cc1cc(C)c(NC(=O)CN(c2cccc(Cl)c2C)S(C)(=O)=O)c(C)c1	none (no result: T cruzi growth-1, KDM4C inh)
Cn1nnnc1SCC(=O)Nc1cc(Cl)cc(Cl)c1	none (no result: T cruzi growth-1, KDM4C inh)
COC(=O)c1cc(OC)c(OC)cc1NC(=O)COc1ccccc1	none (no result: T cruzi growth-1, KDM4C inh)
Cc1noc(C)c1NC(=O)N1C[C@H](O)COC[C@H]2O[C@H](CC(=O)NCC3CC3)CC[C@@H]21	none (no result: IDH1 mut inh)
CCn1c(SCC(=O)N2c3ccccc3CCc3ccccc32)nnc1-c1ccco1	none (no result: T cruzi growth-1, KDM4C inh)
CCCNC(=O)N1[C@@H](C#N)[C@@H](c2ccc(-c3cccc(OC)c3)cc2)[C@@H]1CO	T cruzi growth-1 98 (no result: IDH1 mut inh) | T cruzi growth-2 99 | T cruzi growth-3 inactive | 3T3 cytotox inactive | 3T3 cytotox 2 51
Cc1noc(C)c1NC(=O)Nc1ccc2c(c1)C(=O)N([C@@H](C)CO)C[C@@H](C)[C@@H](CN(C)S(=O)(=O)c1c(C)noc1C)O2	none
C[C@@H]1CN([C@@H](C)CO)C(=O)c2cc(NS(=O)(=O)c3cccs3)ccc2O[C@@H](C)CCCCO[C@H]1CN(C)C(=O)c1ccccc1	none (no result: IDH1 mut inh)
COc1ccccc1-c1ccc2c(c1)O[C@@H](CN(C)C)[C@@H](C)CN([C@H](C)CO)S2(=O)=O	none
O=C(COc1ccc(Br)cc1C(=O)Nc1ccc(Cl)cc1)NC1CC1	none (no result: T cruzi growth-1, KDM4C inh)
CNC[C@@H]1[C@H](c2ccccc2)[C@H](CO)N1C(=O)Nc1cccc(OC)c1	none (no result: IDH1 mut inh)
C[C@@H]1CCCCO[C@@H](CN(C)Cc2ccc(Cl)c(Cl)c2)[C@@H](C)CN([C@H](C)CO)C(=O)c2cc(NC(=O)Nc3ccc4c(c3)OCO4)ccc2O1	T cruzi growth-1 103.7 | T cruzi growth-2 103.5 | T cruzi growth-3 inactive | 3T3 cytotox inactive | 3T3 cytotox 2 inactive
CCC(=O)N1CC[C@@H]2[C@H]1c1cc(-c3ccc(OC)cc3)ccc1N(C)[C@H]2CO	none (no result: IDH1 mut inh)
COc1cccc(-c2ccc3c(c2)O[C@H](CN(C)C(=O)C2CCC2)[C@H](C)CN([C@@H](C)CO)S3(=O)=O)c1	T cruzi growth-1 103.3 | T cruzi growth-2 95.5 | T cruzi growth-3 inactive | 3T3 cytotox 56.8 | 3T3 cytotox 2 78.5
COC(=O)CCCCCCC(=O)N/N=C/c1cc(O)ccc1Br	none (no result: T cruzi growth-1, KDM4C inh)
COc1ccc(NC(=O)Nc2ccc3c(c2)C(=O)N([C@H](C)CO)C[C@@H](C)[C@@H](CN(C)S(=O)(=O)c2ccc(F)cc2)OCCCC[C@H](C)O3)cc1	none
Cc1ccc(S(=O)(=O)Nc2ccc3c(c2)C(=O)N([C@@H](C)CO)C[C@@H](C)[C@H](CN(C)S(=O)(=O)c2ccc(C)cc2)OCCCC[C@@H](C)O3)cc1	T cruzi growth-1 101 | T cruzi growth-2 102 | T cruzi growth-3 inconclusive | 3T3 cytotox inactive | 3T3 cytotox 2 inactive
Cc1cc(NC(=O)NCCCN2CCN(C3CCCCC3)CC2)ccc1Cl	none (no result: T cruzi growth-1, KDM4C inh)
C[C@H](NC(=O)C[C@H]1C[C@@H]2c3cc(NC(=O)Nc4ccc(C(F)(F)F)cc4)ccc3O[C@@H]2[C@@H](CO)O1)c1ccccc1	none
CN(C)C(=O)c1cccc(-c2ccc([C@@H]3[C@@H](CO)N4CCCCN(S(C)(=O)=O)C[C@@H]34)cc2)c1	T cruzi growth-1 99.3 (no result: IDH1 mut inh) | T cruzi growth-2 inconclusive | T cruzi growth-3 inactive | 3T3 cytotox inactive | 3T3 cytotox 2 inactive
C[C@@H]1CN([C@@H](C)CO)S(=O)(=O)c2ccc(C3=CCCCC3)cc2O[C@H]1CN(C)C(=O)c1ccc(F)cc1	T cruzi growth-1 inconclusive (no result: IDH1 mut inh) | T cruzi growth-2 102.1 | T cruzi growth-3 inactive | 3T3 cytotox 53.9 | 3T3 cytotox 2 25.7

Screening data from PubChem.
